# E-sel inducer: induces E-selectin expression in human endothelial cells; P16581; HUVEC E-selectin immunofluorescence imaging; normalized: neutral wells 0, TNF-alpha wells 100; activation, % at 7.58 µM; 0.37% of 260,000 active; AID 686992;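 active = mean E-selectin-positive cell signal at least 10% of the positive control, reached in at least 60% of replicates, without over 20% cell loss; inconclusive = no rule given, readout overlaps actives, possibly toxicity-flagged; inactive = the rest, including those meeting only one limit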
#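 Read-out: % PE-positive cells | Test system: HUVEC | Doses: One compound dose added by pin transfer | Buffer or medium: EGM-2 over gelatin coat | Signal: Immunofluorescence imaging | Benchmarks: TNF-alpha, DMSO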
# PglD DTNB: blocks C. jejuni PglD acetyltransferase activity; 0.098% of 360,000 active; purified PglD enzyme, DTNB colorimetric CoA detection; inhibition, % at 12.5 µM; in the data active = inhibition above about 16%, passing the limit was not always enough; inconclusive = no clear call, values can overlap the other calls
# SIRT5 inh: inhibitors of human sirtuin-5 desuccinylase | Q9NXA8 | Purified SirT5, succinyl-peptide AMC, trypsin-coupled fluorescence | inhibition, % at 15 µM | 1.1% of 330,000 active | AID 652115; in the data active = inhibition above about 15%; inconclusive = no clear call, values can overlap the other calls
# Target sequence (Q9NXA8 whole entry, looked up): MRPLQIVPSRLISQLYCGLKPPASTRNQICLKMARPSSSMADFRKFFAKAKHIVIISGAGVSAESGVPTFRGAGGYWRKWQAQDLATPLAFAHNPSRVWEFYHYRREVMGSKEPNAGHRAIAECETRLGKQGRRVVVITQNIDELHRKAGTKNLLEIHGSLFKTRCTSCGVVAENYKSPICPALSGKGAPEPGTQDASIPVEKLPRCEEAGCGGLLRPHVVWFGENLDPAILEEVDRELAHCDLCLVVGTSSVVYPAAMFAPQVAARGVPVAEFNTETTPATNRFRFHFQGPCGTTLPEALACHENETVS
# DENV2 CPE: DENV2-induced cell death inhibition | 1.7% of 350,000 active | DENV2-infected cells, cytopathic effect rescue, plate reader | CPE inhibition, % at 9.99 µM; in the data active = CPE inhibition above about 20%, passing the limit was not always enough; inconclusive = no clear call, values can overlap the other calls; tested in BHK-21 cells;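 also: 0% = median of neutral control wells and 100% = median of positive control wells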
# ERAP1 HTS inh: blocks human ERAP1 aminopeptidase activity; Q9NZ08; recombinant ERAP1, Leu-AMC fluorescence, 60 min; inhibition, % at 10.7 µM; 0.15% of 340,000 active; AID 652197;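 active = mean replicate inhibition of at least 30%, or all replicates individually reaching that 30% level; inactive = mean below 30% and not every replicate reaching it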;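 also: 0% = neutral control wells and 100% = L-leucinethiol positive control wells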
# Active calls of the source: *; ? = inconclusive; · = not tested or not shown. Most compounds without a hit are left out; they make up all but 2.5% or so of the library.
SMILES,E-sel inducer,PglD DTNB,SIRT5 inh,DENV2 CPE,ERAP1 HTS inh
CC1CN(S(=O)(=O)c2ccc(Cl)c(C(F)(F)F)c2)CC(C)O1 (stereo unspecified),·,·,15*,2,1
O=C(c1ccc2c(c1)OCO2)N1CC(=O)N2[C@H](CO)[C@@H](c3ccc(C#CCC4CCCC4)cc3)[C@H]2C1,-1,·,16*,1,-4
CS(=O)(=O)N1CCc2cc(C(=O)N3CCN(c4ccccc4)CC3)ccc21,0,4,-3,23*,2
O=C(CSc1nnc2nnc3ccccc3n12)N1CCOCC1,-1,-1,-1,-3,3
O=C(Nc1nc2ccccc2s1)c1ccc([N+](=O)[O-])o1,0,·,2,-1,3
COc1cccc(-c2ccc3c(c2)[C@@H]2[C@@H](CCN2S(=O)(=O)c2ccccc2C)[C@H](CO)N3C)c1,0,-1,7,28*,-3
COc1ccc(NC(=O)Nc2ccc3c(c2)C(=O)N([C@H](C)CO)C[C@H](C)[C@H](CN(C)C(=O)C2CCCCC2)OCCCC[C@H](C)O3)cc1,1,4,1,7,2
O=C(NCc1nnc(SCc2ccc(F)cc2)n1-c1ccccc1)C12CC3CC(CC(C3)C1)C2,·,·,7,4,-1
CC(C)c1ccccc1OCCCCN1CCCCC1,·,1,-2,30*,-5
Cc1ccc(N(CN2C(=O)c3ccccc3C2=O)C(=O)c2ccc([N+](=O)[O-])cc2[N+](=O)[O-])cc1,1,·,112*,·,0
CCCC(=O)Nc1ccc2c(c1)C(=O)N(C)C[C@H](OC)[C@@H](C)CN(C(=O)C1CCCC1)[C@H](C)CO2,0,13,-2,35*,2
COc1ccccc1NC(=O)N1CC(=O)N2[C@H](C1)[C@@H](c1ccc(C#Cc3ccc(F)cc3)cc1)[C@@H]2CO,-1,·,4,69*,-1
CCOC(=O)C1(Cc2cccc(OC)c2)CCCN(Cc2c(C)nn(C(C)C)c2C)C1 (stereo unspecified),0,1,-2,19,-2
CC(=O)N1[C@@H](CO)[C@@H](c2ccccc2)[C@@H]1CN(C)C(=O)c1ccccc1F,0,1,-3,-5,1
C[C@H]1CN([C@@H](C)CO)C(=O)Cc2cc(NC(=O)NC3CCCCC3)ccc2O[C@H]1CN(C)Cc1ccc(-c2ccccc2)cc1,4,-1,0,-25,0
CSc1ccccc1OCc1cc(C(=O)NCCN2CCCC(O)C2)no1 (stereo unspecified),0,1,-1,1,-2
COc1ccc2c3c(n(C)c2c1)[C@H](CO)N(Cc1ccncc1)CC31CCN(C(=O)C2CCCC2)CC1,0,·,3,5,0
Cc1ccc(C2=NO[C@@](CC(=O)O)(C(=O)Nc3ccc4c(c3)OCCO4)C2)cc1,12,-14,-1,?,-1
COc1ccc(C2CC(c3cccs3)=NN2C(=O)CCC(=O)O)cc1 (stereo unspecified),0,2,0,2,·
COc1ccc(NC(=O)Nc2ccc3c(c2)CC(=O)N([C@@H](C)CO)C[C@H](C)[C@@H](CN(C)C(=O)Nc2ccccc2)O3)cc1,0,11,-1,46*,-1
CCCNC(=O)C[C@H]1CC[C@H]2[C@@H](COC[C@@H](O)CN2C(=O)c2cccnc2)O1,0,-1,-2,-5,-1
CN(Cc1ccsc1)C(=O)CCc1nnc(Cc2c[nH]c3ccccc23)o1,·,·,-4,·,4
C/C=C/c1ccc([C@H]2[C@@H](CO)N3CCCCN(S(=O)(=O)c4ccccc4)C[C@@H]23)cc1,0,1,3,115*,0
COc1ccc(OC)c(-c2nnc3n2N=C(c2ccc(OC)c(OCC4CC4)c2)CS3)c1,·,0,·,·,·
COc1ccc(-c2cc(C(=O)NCCCN3CCCC3=O)c3ccccc3n2)cc1,0,8,-9,58*,3
SMILES,E-sel inducer,PglD DTNB,SIRT5 inh,DENV2 CPE,ERAP1 HTS inh
CCOc1ccc(N(CC(=O)NCC2CCCO2)C(=O)CCC(=O)Nc2nccs2)cc1 (stereo unspecified),·,1,17*,2,-4
CO[C@@H]1CN(C)C(=O)c2ccc(NC(=O)c3nc4ccccc4s3)cc2OC[C@@H](C)N(Cc2cccnc2)C[C@H]1C,0,0,102*,·,·
C[C@@H]1CN([C@@H](C)CO)C(=O)Cc2cc(NC(=O)CCCCCC(=O)Nc3ccccc3N)ccc2O[C@@H]1CN(C)S(C)(=O)=O,-4,0,0,3,0
Cc1oc2ccc(NS(=O)(=O)c3ccccc3)cc2c1C(=O)Nc1ccccc1,·,·,21*,4,2
CCOc1ccc(NC(=O)COc2cccc3c2CCN(Cc2cccnc2)C3=O)cc1,·,-1,-1,-1,2
CCOc1ccc(C(=O)NN2CCOCC2)cc1,0,2,-4,154*,0
Cc1noc(C)c1NC(=O)N(C)C[C@@H]1OCCCC[C@H](C)Oc2ccc(NS(=O)(=O)c3ccccc3)cc2C(=O)N([C@@H](C)CO)C[C@H]1C,0,0,-1,?,-3
C[C@@H]1CN([C@H](C)CO)S(=O)(=O)c2ccc(C3=CCCCC3)cc2O[C@H]1CN(C)C(=O)Cc1ccccc1,0,2,15*,9,0
Cc1cccc(CC(=O)Nc2sc(C(C)C)cc2C(=O)N2CCOCC2)c1,67*,0,-2,-1,3
COc1cccc(NC(=O)N2CCC(n3nnc4ccccc43)CC2)c1,3,-7,1,-4,3
CNC[C@H]1Oc2ccc(NC(=O)c3ccncc3)cc2CC(=O)N([C@H](C)CO)C[C@@H]1C,0,0,2,64*,-2
CS(=O)(=O)N1CCCCN2[C@H](C1)[C@H](c1ccc(C3=CCCC3)cc1)[C@@H]2CO,0,-9,·,-9,·
CN1C(=O)[C@H]2[C@@H](c3ccccc3)N[C@]3(CCCN(Cc4ccco4)C3=O)[C@H]2C1=O,0,5,-2,-14,-5
CCN(CC)CCOC(=O)c1ccc(N/C=C(/C#N)c2nc(-c3ccc(OC)c(OC)c3)cs2)cc1,0,·,0,-16,·
O=c1oc2ccccc2c(Nc2ccccc2O)c1[N+](=O)[O-],·,·,17*,1,8
N#C[C@H]1[C@H](c2ccccc2C2=CCCCC2)[C@H](CO)N1C(=O)C1CCOCC1,0,·,17*,2,·
COc1ccccc1CNc1nc2cc(-c3ccc(OC)c(OC)c3)sc2c(=O)n1C,0,-2,20*,-2,7
Cc1ccc2c(c1)N(C)/C(=C/c1cccc[n+]1CCO)S2,0,-7,1,3,18
Cc1cc(NC(=O)C(Cl)c2ccccc2)no1 (stereo unspecified),-2,0,-4,-3,0
Cc1ccc(S(=O)(=O)NCC(=O)N2CCOCC2)cc1,0,-6,0,17,-5
CC(C(=O)Nc1ccc(S(=O)(=O)N2CCOCC2)cc1)N1CCN(c2ccccn2)CC1 (stereo unspecified),3,·,29*,3,2
C[C@@H]1CN([C@@H](C)CO)C(=O)c2cc(NS(=O)(=O)c3cn(C)cn3)ccc2O[C@@H](C)CCCCO[C@@H]1CN(C)C(=O)Cc1ccccc1,0,4,-1,63*,-3
CCCNC(=O)NC[C@@H]1[C@@H](c2ccc(C3=CCCC3)cc2)[C@@H](CO)N1C(=O)CC,0,3,11,116*,0
